Measurements published in ChEMBL document CHEMBL1765045, “Fine-tuning the selectivity of aldosterone synthase inhibitors: structure-activity and structure-selectivity insights from studies of heteroaryl substituted 1,2,5,6-tetrahydropyrrolo[3,2,1-ij]quinolin-4-one derivatives” (J Med Chem, 2011).

How the values were obtained:
CYP2B6 [1] = biological target: T1, CYP2B6 (Homo sapiens, UniProt P20813); assay: Inhibition of human CYP2B6 expressed in baculovirus-infected insect microsomes at 10 uM; format: ADME, Microsome
T1 sequence (P20813 whole entry): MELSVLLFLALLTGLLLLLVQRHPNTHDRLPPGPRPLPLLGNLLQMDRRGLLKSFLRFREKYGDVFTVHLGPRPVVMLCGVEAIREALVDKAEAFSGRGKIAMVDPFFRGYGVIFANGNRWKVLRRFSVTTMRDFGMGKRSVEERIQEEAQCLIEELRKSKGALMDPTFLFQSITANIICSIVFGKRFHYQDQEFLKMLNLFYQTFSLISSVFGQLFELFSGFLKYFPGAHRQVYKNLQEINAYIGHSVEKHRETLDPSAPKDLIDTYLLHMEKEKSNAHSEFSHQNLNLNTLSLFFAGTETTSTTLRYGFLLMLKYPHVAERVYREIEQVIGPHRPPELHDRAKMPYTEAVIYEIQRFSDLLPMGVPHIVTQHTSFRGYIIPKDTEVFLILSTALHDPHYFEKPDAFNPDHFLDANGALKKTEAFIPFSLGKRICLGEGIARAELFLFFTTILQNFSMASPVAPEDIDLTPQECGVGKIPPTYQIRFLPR
Method in brief: (§1)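 Recombinant human CYP1A2, 2B6, 2C9, 2C19, 2D6 or 3A4 in baculovirus-infected insect microsomes (Supersomes), run per manufacturer's protocol. Inhibitor at 1 and 10 μM; percent inhibition is the mean of two experiments.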

CYP2D6 = CYP2D6 (Homo sapiens, UniProt P10635); assay: Inhibition of human CYP2D6 expressed in baculovirus-infected insect microsomes at 10 uM; format: ADME, Microsome; method in brief: as §1
[2] = biological target: T2, Cytochrome P450 11B2, mitochondrial (Homo sapiens, UniProt P19099); assay: Inhibition of human CYP11B2 expressed in hamster V79 MZh cells assessed as conversion of [4-14C]-11-deoxycorticosterone substrate by HPTLC assay; format: cell-based
T2 sequence (P19099 whole entry): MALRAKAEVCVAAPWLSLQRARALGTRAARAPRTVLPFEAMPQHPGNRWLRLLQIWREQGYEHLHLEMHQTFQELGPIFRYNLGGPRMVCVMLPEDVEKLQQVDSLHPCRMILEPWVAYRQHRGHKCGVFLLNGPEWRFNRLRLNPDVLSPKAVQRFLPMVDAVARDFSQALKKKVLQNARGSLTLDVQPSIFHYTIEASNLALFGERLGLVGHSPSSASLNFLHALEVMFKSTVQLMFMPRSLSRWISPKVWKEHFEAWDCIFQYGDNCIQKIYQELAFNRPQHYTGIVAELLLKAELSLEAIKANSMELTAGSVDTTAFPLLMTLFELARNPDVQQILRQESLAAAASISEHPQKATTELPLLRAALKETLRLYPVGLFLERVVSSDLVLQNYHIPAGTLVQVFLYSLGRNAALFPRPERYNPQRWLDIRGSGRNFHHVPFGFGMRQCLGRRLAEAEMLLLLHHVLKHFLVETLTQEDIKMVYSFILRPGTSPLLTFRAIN
Method in brief: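 Hamster V79 MZh fibroblasts expressing human CYP11B2 incubated with [4-14C]-11-deoxycorticosterone (100 nM) and inhibitor at ≥3 concentrations; reaction stopped with ethyl acetate, steroids extracted after shaking and centrifugation (10000g, 2 min). Substrate conversion read by HPTLC with phosphoimaging.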

CYP1A2 = biological target: T3, CYP1A2 (Homo sapiens, UniProt P05177); assay: Inhibition of human CYP1A2 expressed in baculovirus-infected insect microsomes at 1 uM; format: ADME, Microsome; method in brief: as §1
T3 sequence (P05177 whole entry): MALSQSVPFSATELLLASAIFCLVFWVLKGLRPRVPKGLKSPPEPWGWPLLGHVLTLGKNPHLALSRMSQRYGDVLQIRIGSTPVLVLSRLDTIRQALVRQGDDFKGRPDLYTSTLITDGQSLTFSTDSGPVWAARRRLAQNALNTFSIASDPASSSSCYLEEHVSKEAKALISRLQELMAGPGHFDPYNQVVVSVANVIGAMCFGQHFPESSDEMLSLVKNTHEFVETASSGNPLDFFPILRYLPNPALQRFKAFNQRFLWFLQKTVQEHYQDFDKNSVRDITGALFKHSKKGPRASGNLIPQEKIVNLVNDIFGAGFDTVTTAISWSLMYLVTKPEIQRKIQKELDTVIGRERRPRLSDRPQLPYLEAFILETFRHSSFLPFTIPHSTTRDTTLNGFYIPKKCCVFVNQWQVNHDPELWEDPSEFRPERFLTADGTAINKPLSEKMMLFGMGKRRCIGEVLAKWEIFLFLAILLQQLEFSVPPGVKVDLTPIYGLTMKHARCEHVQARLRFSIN

CYP2B6 [3] = biological target: T1, CYP2B6; assay: Inhibition of human CYP2B6 expressed in baculovirus-infected insect microsomes at 1 uM; format: ADME, Microsome; method in brief: as §1
[4] = biological target: T4, Cytochrome P450 11B1, mitochondrial (Homo sapiens, UniProt P15538); assay: Inhibition of human CYP11B1 expressed in hamster V79 MZh cells assessed as conversion of [4-14C]-11-deoxycorticosterone substrate by HPTLC assay; format: cell-based
T4 sequence (P15538 whole entry): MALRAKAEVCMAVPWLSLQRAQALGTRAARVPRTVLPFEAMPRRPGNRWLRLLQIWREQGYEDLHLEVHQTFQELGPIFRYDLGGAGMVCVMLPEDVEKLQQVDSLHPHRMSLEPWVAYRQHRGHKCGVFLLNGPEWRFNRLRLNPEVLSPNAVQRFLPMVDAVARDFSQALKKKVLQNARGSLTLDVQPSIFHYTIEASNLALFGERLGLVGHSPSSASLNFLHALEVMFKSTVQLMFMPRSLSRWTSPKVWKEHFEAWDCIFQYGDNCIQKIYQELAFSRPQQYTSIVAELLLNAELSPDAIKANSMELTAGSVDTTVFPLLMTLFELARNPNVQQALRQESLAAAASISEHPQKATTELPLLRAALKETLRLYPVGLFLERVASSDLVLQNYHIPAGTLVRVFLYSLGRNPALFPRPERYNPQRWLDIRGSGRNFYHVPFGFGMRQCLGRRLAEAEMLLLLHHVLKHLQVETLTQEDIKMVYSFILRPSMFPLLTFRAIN
Method in brief: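 V79 MZh hamster fibroblasts stably expressing human CYP11B1 or CYP11B2 incubated with [4-14C]-11-deoxycorticosterone, 100 nM, plus inhibitor at ≥3 concentrations. Reaction stopped with ethyl acetate, steroids extracted into the organic phase, and substrate conversion quantified by HPTLC with phosphoimaging. IC50 is the mean of at least three experiments.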

CYP2C9 [5] = biological target: T5, CYP2C9 (Homo sapiens, UniProt P11712); assay: Inhibition of human CYP2C9 expressed in baculovirus-infected insect microsomes at 1 uM; format: ADME, Microsome; method in brief: as §1
CYP2C9 [6] = biological target: T5, CYP2C9; assay: Inhibition of human CYP2C9 expressed in baculovirus-infected insect microsomes at 10 uM; format: ADME, Microsome; method in brief: as §1
CYP2C19 = CYP2C19 (Homo sapiens, UniProt P33261); assay: Inhibition of human CYP2C19 expressed in baculovirus-infected insect microsomes at 1 uM; format: ADME, Microsome; method in brief: as §1
CYP2C19, sequence (P33261 whole entry): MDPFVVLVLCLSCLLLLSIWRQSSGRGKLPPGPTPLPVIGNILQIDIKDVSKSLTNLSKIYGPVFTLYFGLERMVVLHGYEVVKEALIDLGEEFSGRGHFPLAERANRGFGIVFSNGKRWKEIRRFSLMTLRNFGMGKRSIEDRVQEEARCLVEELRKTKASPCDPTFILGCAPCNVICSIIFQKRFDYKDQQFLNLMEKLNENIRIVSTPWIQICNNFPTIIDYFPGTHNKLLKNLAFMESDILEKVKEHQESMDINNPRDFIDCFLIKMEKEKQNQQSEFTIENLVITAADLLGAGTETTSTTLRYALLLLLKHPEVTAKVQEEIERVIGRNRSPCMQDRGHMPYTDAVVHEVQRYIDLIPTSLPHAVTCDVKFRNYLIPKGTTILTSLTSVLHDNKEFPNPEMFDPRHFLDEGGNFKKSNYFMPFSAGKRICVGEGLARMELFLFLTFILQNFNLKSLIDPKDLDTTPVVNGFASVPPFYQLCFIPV

T5 sequence (P11712 whole entry): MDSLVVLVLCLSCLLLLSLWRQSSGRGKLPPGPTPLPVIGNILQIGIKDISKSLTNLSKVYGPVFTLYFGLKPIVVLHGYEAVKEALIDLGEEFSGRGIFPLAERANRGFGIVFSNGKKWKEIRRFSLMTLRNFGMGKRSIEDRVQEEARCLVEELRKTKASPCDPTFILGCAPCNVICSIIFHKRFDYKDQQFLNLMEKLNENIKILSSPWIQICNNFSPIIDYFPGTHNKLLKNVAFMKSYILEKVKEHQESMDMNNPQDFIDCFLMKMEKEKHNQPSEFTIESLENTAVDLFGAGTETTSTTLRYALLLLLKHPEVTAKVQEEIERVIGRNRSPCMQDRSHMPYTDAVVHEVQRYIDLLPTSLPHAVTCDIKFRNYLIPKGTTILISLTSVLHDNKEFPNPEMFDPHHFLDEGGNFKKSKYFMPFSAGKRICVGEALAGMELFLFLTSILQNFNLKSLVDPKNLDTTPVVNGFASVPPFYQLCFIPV
CYP2D6, sequence (P10635 whole entry): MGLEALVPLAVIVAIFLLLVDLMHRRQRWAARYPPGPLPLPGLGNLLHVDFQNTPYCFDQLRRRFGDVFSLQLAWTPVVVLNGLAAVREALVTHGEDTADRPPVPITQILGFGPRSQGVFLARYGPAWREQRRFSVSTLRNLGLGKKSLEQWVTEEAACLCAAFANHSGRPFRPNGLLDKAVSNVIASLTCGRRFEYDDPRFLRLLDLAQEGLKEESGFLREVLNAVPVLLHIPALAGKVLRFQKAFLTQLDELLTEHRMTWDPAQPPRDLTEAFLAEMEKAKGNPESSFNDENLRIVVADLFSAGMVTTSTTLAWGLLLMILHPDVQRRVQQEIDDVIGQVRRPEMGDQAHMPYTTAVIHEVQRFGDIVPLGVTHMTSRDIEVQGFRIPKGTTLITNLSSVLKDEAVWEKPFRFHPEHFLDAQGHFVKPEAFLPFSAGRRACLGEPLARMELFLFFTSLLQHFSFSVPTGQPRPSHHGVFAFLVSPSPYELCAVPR

SMILES | inhibition at 10 µM (CYP2B6 [1]) | inhibition at 10 µM (CYP2D6) | IC50 [2] | inhibition at 1 µM (CYP1A2) | inhibition at 1 µM (CYP2B6 [3]) | IC50 [4] | inhibition at 1 µM (CYP2C9 [5]) | inhibition at 10 µM (CYP2C9 [6]) | inhibition at 1 µM (CYP2C19)
O=C1CCc2cc(-c3cccnc3)cc3c2N1CC3 | < 5% | < 5% | 0.0011 µM | 8% | < 5% | 0.715 µM | 6% | 41% | < 5%
O=C1CCc2cc(-c3cncc(-c4cccc(F)c4)c3)cc3c2N1CC3 | 13% | 9% | 0.0014 µM | 9% | < 5% | 0.49 µM | 39% | 79% | –
COc1cncc(-c2cc3c4c(c2)CCN4C(=O)CC3)c1 | 8% | 13% | 0.0006 µM | 37% | < 5% | 0.247 µM | 23% | 42% | 7%
O=C1CCc2cc(-c3cccnc3)cc3c2N1CCC3 | 36% | – | 0.0024 µM | 41% | 27% | 2.3 µM | 19% | 40% | 8%
